Laboratory results reported in ChEMBL document CHEMBL1140728, “Synthesis and biological activity of human neuropeptide S analogues modified in position 2” (J Med Chem, 2008).
Non-standard residues stand in square brackets, D forms with d. Residues, ends and D or L forms follow the SMILES beside them. Phe(4-CF3) = N[C@@H](Cc1ccc(C(F)(F)F)cc1)C(=O)O; Bip = N[C@@H](Cc1ccc(-c2ccccc2)cc1)C(=O)O; Phe(4-Br) = N[C@@H](Cc1ccc(Br)cc1)C(=O)O; Phe(4-CN) = N#Cc1ccc(C[C@H](N)C(=O)O)cc1; Phe(4-Cl) = N[C@@H](Cc1ccc(Cl)cc1)C(=O)O; 1Nal = N[C@@H](Cc1cccc2ccccc12)C(=O)O; Atc(2S) = N[C@@]1(C(=O)O)CCc2ccccc2C1; Phe(2-Me) = Cc1ccccc1C[C@H](N)C(=O)O; Cha = N[C@@H](CC1CCCCC1)C(=O)O; Aic = NC1(C(=O)O)Cc2ccccc2C1; Nphe = O=C(O)CNCc1ccccc1

Assays:
[1] = target: T1, Neuropeptide S receptor (Mus musculus) (UniProt Q8BZP8); experiment: Agonist activity at mouse recombinant NPS receptor expressed in HEK293 cells assessed as intracellular calcium mobilization relative to baseline; type: functional, cell-based
T1 sequence (whole entry): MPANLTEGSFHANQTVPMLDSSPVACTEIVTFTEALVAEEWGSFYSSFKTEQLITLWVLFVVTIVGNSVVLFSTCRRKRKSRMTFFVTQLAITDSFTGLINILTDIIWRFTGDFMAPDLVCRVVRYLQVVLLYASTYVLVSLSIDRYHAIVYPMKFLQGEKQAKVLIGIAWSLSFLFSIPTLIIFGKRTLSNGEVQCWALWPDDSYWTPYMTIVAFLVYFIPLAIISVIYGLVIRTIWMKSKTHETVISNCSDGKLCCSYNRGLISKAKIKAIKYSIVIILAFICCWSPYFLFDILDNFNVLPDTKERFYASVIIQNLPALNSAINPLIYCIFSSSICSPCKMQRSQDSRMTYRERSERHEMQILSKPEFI
Method in brief: (§1)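 HEK293 cells stably expressing mouse NPSR, kept in DMEM with 10% FBS, 2 mM L-glutamine and hygromycin (100 mg/L), were seeded at 50 000 cells/well. Next day they were loaded with Fluo-4 AM (3 µmol), probenecid (2.5 mmol) and 0.01% pluronic acid for 30 min at 37 °C. Agonist dilutions in HBSS/HEPES with 0.02% BSA were added, and FlexStation II fluorescence was read at 22 °C.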

[2] = target: T2, Neuropeptide S receptor (Mus musculus, UniProt Q8BZP8); experiment: Agonist activity at mouse recombinant NPS receptor expressed in HEK293 cells assessed as intracellular calcium mobilization; type: functional, cell-based; method in brief: as §1
T2 sequence (Q8BZP8 whole entry): T1 sequence (whole entry)

Compound	Emax [1] [%]	EC50 [2] [nM]
CSCC[C@H](NC(=O)CNC(=O)[C@@H](NC(=O)CNC(=O)[C@@H](NC(=O)CNC(=O)[C@H](CC(N)=O)NC(=O)[C@H](CCCNC(=N)N)NC(=O)[C@H](Cc1cccc2ccccc12)NC(=O)[C@@H](N)CO)C(C)C)[C@@H](C)O)C(=O)N[C@@H](CCCCN)C(=O)N[C@@H](CCCCN)C(=O)N[C@H](C(=O)N[C@@H](CO)C(=O)N[C@@H](Cc1ccccc1)C(=O)N[C@@H](CCC(N)=O)C(=O)N[C@@H](CCCNC(=N)N)C(=O)N[C@@H](C)C(=O)N[C@@H](CCCCN)C(=O)N[C@@H](CO)C(=O)O)[C@@H](C)O (H-S[1Nal]RNGVGTGMKKTSFQRAKS-OH)	232	1.95
CSCC[C@H](NC(=O)CNC(=O)[C@@H](NC(=O)CNC(=O)[C@@H](NC(=O)CNC(=O)[C@H](CC(N)=O)NC(=O)[C@H](CCCNC(=N)N)NC(=O)[C@H](Cc1ccc(-c2ccccc2)cc1)NC(=O)[C@@H](N)CO)C(C)C)[C@@H](C)O)C(=O)N[C@@H](CCCCN)C(=O)N[C@@H](CCCCN)C(=O)N[C@H](C(=O)N[C@@H](CO)C(=O)N[C@@H](Cc1ccccc1)C(=O)N[C@@H](CCC(N)=O)C(=O)N[C@@H](CCCNC(=N)N)C(=O)N[C@@H](C)C(=O)N[C@@H](CCCCN)C(=O)N[C@@H](CO)C(=O)O)[C@@H](C)O (H-S[Bip]RNGVGTGMKKTSFQRAKS-OH)	170	20
CSCC[C@H](NC(=O)CNC(=O)[C@@H](NC(=O)CNC(=O)[C@@H](NC(=O)CNC(=O)[C@H](CC(N)=O)NC(=O)[C@H](CCCNC(=N)N)NC(=O)[C@H](CC1CCCCC1)NC(=O)[C@@H](N)CO)C(C)C)[C@@H](C)O)C(=O)N[C@@H](CCCCN)C(=O)N[C@@H](CCCCN)C(=O)N[C@H](C(=O)N[C@@H](CO)C(=O)N[C@@H](Cc1ccccc1)C(=O)N[C@@H](CCC(N)=O)C(=O)N[C@@H](CCCNC(=N)N)C(=O)N[C@@H](C)C(=O)N[C@@H](CCCCN)C(=O)N[C@@H](CO)C(=O)O)[C@@H](C)O (H-S[Cha]RNGVGTGMKKTSFQRAKS-OH)	221	1.35
CSCC[C@H](NC(=O)CNC(=O)[C@@H](NC(=O)CNC(=O)[C@@H](NC(=O)CNC(=O)[C@H](CC(N)=O)NC(=O)[C@H](CCCNC(=N)N)NC(=O)CN(Cc1ccccc1)C(=O)[C@@H](N)CO)C(C)C)[C@@H](C)O)C(=O)N[C@@H](CCCCN)C(=O)N[C@@H](CCCCN)C(=O)N[C@H](C(=O)N[C@@H](CO)C(=O)N[C@@H](Cc1ccccc1)C(=O)N[C@@H](CCC(N)=O)C(=O)N[C@@H](CCCNC(=N)N)C(=O)N[C@@H](C)C(=O)N[C@@H](CCCCN)C(=O)N[C@@H](CO)C(=O)O)[C@@H](C)O (H-S[Nphe]RNGVGTGMKKTSFQRAKS-OH)	246	15.5
CSCC[C@H](NC(=O)CNC(=O)[C@@H](NC(=O)CNC(=O)[C@@H](NC(=O)CNC(=O)[C@H](CC(N)=O)NC(=O)[C@H](CCCNC(=N)N)NC(=O)[C@H](Cc1ccc(C(F)(F)F)cc1)NC(=O)[C@@H](N)CO)C(C)C)[C@@H](C)O)C(=O)N[C@@H](CCCCN)C(=O)N[C@@H](CCCCN)C(=O)N[C@H](C(=O)N[C@@H](CO)C(=O)N[C@@H](Cc1ccccc1)C(=O)N[C@@H](CCC(N)=O)C(=O)N[C@@H](CCCNC(=N)N)C(=O)N[C@@H](C)C(=O)N[C@@H](CCCCN)C(=O)N[C@@H](CO)C(=O)O)[C@@H](C)O (H-S[Phe(4-CF3)]RNGVGTGMKKTSFQRAKS-OH)	286	2.57
CSCC[C@H](NC(=O)CNC(=O)[C@@H](NC(=O)CNC(=O)[C@@H](NC(=O)CNC(=O)[C@H](CC(N)=O)NC(=O)[C@H](CCCNC(=N)N)NC(=O)[C@H](Cc1ccc(C#N)cc1)NC(=O)[C@@H](N)CO)C(C)C)[C@@H](C)O)C(=O)N[C@@H](CCCCN)C(=O)N[C@@H](CCCCN)C(=O)N[C@H](C(=O)N[C@@H](CO)C(=O)N[C@@H](Cc1ccccc1)C(=O)N[C@@H](CCC(N)=O)C(=O)N[C@@H](CCCNC(=N)N)C(=O)N[C@@H](C)C(=O)N[C@@H](CCCCN)C(=O)N[C@@H](CO)C(=O)O)[C@@H](C)O (H-S[Phe(4-CN)]RNGVGTGMKKTSFQRAKS-OH)	296	3.31
CSCC[C@H](NC(=O)CNC(=O)[C@@H](NC(=O)CNC(=O)[C@@H](NC(=O)CNC(=O)[C@H](CC(N)=O)NC(=O)[C@H](CCCNC(=N)N)NC(=O)[C@H](Cc1ccc(Cl)cc1)NC(=O)[C@@H](N)CO)C(C)C)[C@@H](C)O)C(=O)N[C@@H](CCCCN)C(=O)N[C@@H](CCCCN)C(=O)N[C@H](C(=O)N[C@@H](CO)C(=O)N[C@@H](Cc1ccccc1)C(=O)N[C@@H](CCC(N)=O)C(=O)N[C@@H](CCCNC(=N)N)C(=O)N[C@@H](C)C(=O)N[C@@H](CCCCN)C(=O)N[C@@H](CO)C(=O)O)[C@@H](C)O (H-S[Phe(4-Cl)]RNGVGTGMKKTSFQRAKS-OH)	298	0.708

Next, values leading:

Emax [1] [%]	EC50 [2] [nM]	Compound
211	33.9	CSCC[C@H](NC(=O)CNC(=O)[C@@H](NC(=O)CNC(=O)[C@@H](NC(=O)CNC(=O)[C@H](CC(N)=O)NC(=O)[C@H](CCCNC(=N)N)NC(=O)C1(NC(=O)[C@@H](N)CO)Cc2ccccc2C1)C(C)C)[C@@H](C)O)C(=O)N[C@@H](CCCCN)C(=O)N[C@@H](CCCCN)C(=O)N[C@H](C(=O)N[C@@H](CO)C(=O)N[C@@H](Cc1ccccc1)C(=O)N[C@@H](CCC(N)=O)C(=O)N[C@@H](CCCNC(=N)N)C(=O)N[C@@H](C)C(=O)N[C@@H](CCCCN)C(=O)N[C@@H](CO)C(=O)O)[C@@H](C)O (H-S[Aic]RNGVGTGMKKTSFQRAKS-OH)
257	11.2	CSCC[C@H](NC(=O)CNC(=O)[C@@H](NC(=O)CNC(=O)[C@@H](NC(=O)CNC(=O)[C@H](CC(N)=O)NC(=O)[C@H](CCCNC(=N)N)NC(=O)[C@]1(NC(=O)[C@@H](N)CO)CCc2ccccc2C1)C(C)C)[C@@H](C)O)C(=O)N[C@@H](CCCCN)C(=O)N[C@@H](CCCCN)C(=O)N[C@H](C(=O)N[C@@H](CO)C(=O)N[C@@H](Cc1ccccc1)C(=O)N[C@@H](CCC(N)=O)C(=O)N[C@@H](CCCNC(=N)N)C(=O)N[C@@H](C)C(=O)N[C@@H](CCCCN)C(=O)N[C@@H](CO)C(=O)O)[C@@H](C)O (H-S[Atc(2S)]RNGVGTGMKKTSFQRAKS-OH)
222	1.86	CSCC[C@H](NC(=O)CNC(=O)[C@@H](NC(=O)CNC(=O)[C@@H](NC(=O)CNC(=O)[C@H](CC(N)=O)NC(=O)[C@H](CCCNC(=N)N)NC(=O)[C@H](Cc1ccccc1C)NC(=O)[C@@H](N)CO)C(C)C)[C@@H](C)O)C(=O)N[C@@H](CCCCN)C(=O)N[C@@H](CCCCN)C(=O)N[C@H](C(=O)N[C@@H](CO)C(=O)N[C@@H](Cc1ccccc1)C(=O)N[C@@H](CCC(N)=O)C(=O)N[C@@H](CCCNC(=N)N)C(=O)N[C@@H](C)C(=O)N[C@@H](CCCCN)C(=O)N[C@@H](CO)C(=O)O)[C@@H](C)O (H-S[Phe(2-Me)]RNGVGTGMKKTSFQRAKS-OH)
309	0.646	CSCC[C@H](NC(=O)CNC(=O)[C@@H](NC(=O)CNC(=O)[C@@H](NC(=O)CNC(=O)[C@H](CC(N)=O)NC(=O)[C@H](CCCNC(=N)N)NC(=O)[C@H](Cc1ccc(Br)cc1)NC(=O)[C@@H](N)CO)C(C)C)[C@@H](C)O)C(=O)N[C@@H](CCCCN)C(=O)N[C@@H](CCCCN)C(=O)N[C@H](C(=O)N[C@@H](CO)C(=O)N[C@@H](Cc1ccccc1)C(=O)N[C@@H](CCC(N)=O)C(=O)N[C@@H](CCCNC(=N)N)C(=O)N[C@@H](C)C(=O)N[C@@H](CCCCN)C(=O)N[C@@H](CO)C(=O)O)[C@@H](C)O (H-S[Phe(4-Br)]RNGVGTGMKKTSFQRAKS-OH)
